Data taken from ChEMBL document CHEMBL1122646, “Synthesis of pyridine derivatives of L-phenylalanine as antisickling reagents” (1984).

Legend:
Format in all cases: functional
[1] = Antisickling activity and change in mean corpuscular hemoglobin ratio was reported at a concentration of 4.80 mM.
In short: (§1)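 Erythrocytes incubated with compound as in the morphological assay (PBS pH 7.2, 295 mosmol/kg, 0.5% BSA, 37 °C) but at 10% hematocrit. Triplicate readings on each of three aliquots taken 1 to 3 h after exposure. Lysis and cyanomet-Hb conversion, then MCHC read on a Coulter hemoglobinometer. Values averaged over nine measurements and expressed as MCHC0/MCHC.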

[2] = Effect of 3 mM of compound on homozygous sickle cells at a total oxygen saturation of 47% and estimates of volume fraction of HbS polymer present was determined.
In short: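 Homozygous SS cells (MCHC 33.9 g %) at 1% Hct with 3 mM compound, deoxygenated at 37 °C with 4.06% O2 gas (47% total O2 saturation per O2 affinity curve in PBS pH 7.392). Suspension forced through a 5-μm polycarbonate membrane at 3.1 cmHg. Passed cells weighed after 5-6 min, corrected for interstitial solvent with 3H-methoxyinulin. R = deoxygenated/oxygenated recovered weight. fp calculated with Cp 0.69 g/cm3 and Cs0 0.164 g/cm3.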

[3] = Antisickling activity and change in mean corpuscular hemoglobin ratio was reported at a concentration of 3.65 mM.; in short: as §1
[4] = Aantisickling activity and percentage of cells sickled after incubation in 3 mM solution under oxygen content 0.0% was reported.
In short: (§2)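 Washed homozygous SS erythrocytes (HbF <8%, MCHC 33.5 g %, stored 4 °C, used within 24 h) at 1.0% hematocrit in PBS pH 7.2 (295 mosmol/kg, 0.5% w/v BSA) with 3 mM compound. Incubated 1 h at 37 °C with rotation. Cells were air-exposed 10 min, deoxygenated with 4.06% O2/4.4% CO2/N2, or deoxygenated with N2 alone. PO2 measured, then anaerobic fixation, 30 min RT.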

[5] = Antisickling activity and percentage of cells sickled after incubation in 3 mM solution under oxygen content 4.06% was reported at 30.8 mm of Hg pressure.; in short: as §2
[6] = Antisickling activity and change in mean corpuscular hemoglobin ratio was reported at a concentration of 1.35 mM.; in short: as §1
[7] = Antisickling activity and change in mean corpuscular hemoglobin ratio was reported at a concentration of 2.55 mM.; in short: as §1
[8] = Antisickling activity and percentage of cells sickled after incubation in 3 mM solution under oxygen content 20.1% was reported at normal atmospheric pressure.; in short: as §2

Compound | Ratio [1] | fp [2] | Ratio [3] | Cells sickled [4] [%] | Cells sickled [5] [%] | Ratio [6] | Ratio [7] | Cells sickled [8] [%]
Cl.Cl.NC(Cc1ccccc1)C(=O)Nc1ccccn1 (centres undefined) | 1.15 | 0.24 | 1.11 | 71.1 | 32.6 | 1.04 | 1.08 | 9.1
Cl.Cl.NC(Cc1ccccc1)C(=O)Nc1cccnc1 (centres undefined) | 1.17 | 0.24 | 1.13 | 59 | 23.6 | 1.05 | 1.07 | 11.4
Cl.Cl.NC(Cc1ccccc1)C(=O)Nc1ccncc1 (centres undefined) | – | – | – | 70.8 | 25.2 | – | – | 10.2
